Test results taken from ChEMBL document CHEMBL2406982, “Structure-activity relationships of new cyanothiophene inhibitors of the essential peptidoglycan biosynthesis enzyme MurF” (Eur J Med Chem, 2013).
≈ marks a conversion by molar mass, not a printed value. Calls of active or inactive are those of the source. The calls are words filed in the database; no cut-off is given here.

What was measured:
Streptococcus pneumoniae [1] = assay: Antimicrobial activity against Streptococcus pneumoniae R6 by broth microdilution method; format: functional
Summary of the method: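 MIC by CLSI broth microdilution in Mueller-Hinton broth supplemented with 5% (v/v) lysed horse blood.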

[2] = Inhibition of Streptococcus pneumoniae MurF
Escherichia coli [3] = assay: Inhibition of Escherichia coli MurF using D-Ala-D-Ala/UMtri-mDAP as substrate assessed as residual activity at 100 uM after 15 mins by Malachite green method
Summary of the method: (§1)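 Purified E. coli MurF in 50 mM Hepes pH 8.0, 50 mM MgCl2, 0.005% Triton X-114, with D-Ala-D-Ala, UMtri-mDAP and ATP. Compound was added in DMSO (final 5% v/v). Mixtures were incubated 15 min at 37 °C, quenched with Biomol reagent, and absorbance was read at 650 nm after 5 min. Runs were in duplicate. Residual activity was taken versus DMSO-only controls. IC50 came from residual activity at seven concentrations.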

[4] = Inhibition of Streptococcus pneumoniae MurF using D-Ala-D-Ala/UMtri-L-Lys as substrate after 15 mins by Malachite green method
Summary of the method: (§2)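 Purified S. pneumoniae MurF in 50 mM Hepes pH 8.0, 50 mM MgCl2, 0.005% Triton X-114, with D-Ala-D-Ala, UMtri-L-Lys and ATP. Compound was added in DMSO (5% v/v final). Reactions ran 15 min at 37 °C, were stopped with Biomol malachite green reagent, and A650 was measured after 5 min. Runs were in duplicate. Residual activity was versus DMSO controls. IC50 was from seven concentrations.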

Staphylococcus aureus [5] = assay: Inhibition of Staphylococcus aureus MurF using D-Ala-D-Ala/UMtri-L-Lys as substrate assessed as residual activity at 100 uM after 15 mins by Malachite green method
Summary of the method: (§3)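 S. aureus MurF, purified, assayed in 50 mM Hepes pH 8.0 with 20 mM MgCl2 and 0.005% Triton X-114, with D-Ala-D-Ala, UMtri-L-Lys and ATP. Compound was in DMSO (5% v/v final). After 15 min at 37 °C, Biomol reagent was added and A650 was read 5 min later. Duplicates were run. Residual activity was relative to 5% DMSO controls. IC50 was read as 50% residual activity across seven concentrations.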

Escherichia coli [6] = assay: Antimicrobial activity against Escherichia coli AB734 by broth microdilution method; format: functional, organism-based
Summary of the method: (§4)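 Broth microdilution MIC per CLSI guidelines in Mueller-Hinton broth. E. coli 1411 and AB734 were also tested with added polymyxin B nonapeptide to permeabilise the outer membrane.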

Staphylococcus aureus [7] = assay: Antimicrobial activity against Staphylococcus aureus SH1000 by broth microdilution method; format: functional, organism-based
Summary of the method: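 MIC by broth microdilution in Mueller-Hinton broth following CLSI guidelines.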

Streptococcus pneumoniae [8] = assay: Inhibition of Streptococcus pneumoniae MurF using D-Ala-D-Ala/UMtri-L-Lys as substrate assessed as residual activity at 100 uM after 15 mins by Malachite green method; summary of the method: as §2
Escherichia coli [9] = assay: Antimicrobial activity against Escherichia coli 1411 by broth microdilution method; format: functional, organism-based; summary of the method: as §4
[10] = Inhibition of Staphylococcus aureus MurF using D-Ala-D-Ala/UMtri-L-Lys as substrate after 15 mins by Malachite green method; summary of the method: as §3
[11] = Inhibition of Escherichia coli MurF using D-Ala-D-Ala/UMtri-mDAP as substrate after 15 mins by Malachite green method; summary of the method: as §1

| SMILES | MIC (Streptococcus pneumoniae [1]) [µg/mL] | IC50 [2] [µM] | Activity (Escherichia coli [3]) [%] | IC50 [4] [µM] | Activity (Staphylococcus aureus [5]) [%] | Activity (Escherichia coli [6]) | Activity (Staphylococcus aureus [7]) | Activity (Streptococcus pneumoniae [8]) [%] | Activity (Escherichia coli [9]) | IC50 [10] [µM] | IC50 [11] [µM] |
| --- | --- | --- | --- | --- | --- | --- | --- | --- | --- | --- | --- |
| N#Cc1c(NC(=O)c2cc(S(=O)(=O)N3CCOCC3)c(Cl)cc2Cl)sc2c1CCCC2 | 64 (≈ 128 µM) | 1 | 100 | 4 | 107 | – | – | – | – | – | – |
| CCOC(=O)c1ccc(N2CCc3c(sc(NC(=O)c4cc(S(=O)(=O)N5CCOCC5)c(Cl)cc4Cl)c3C#N)C2)cc1 | > 128 | – | 98 | – | 79 | inactive | inactive | 80 | inactive | – | – |
| N#Cc1c(NC(=O)c2cc(S(=O)(=O)N3CCSC3)c(Cl)cc2Cl)sc2c1CCCC2 | > 128 | – | 104 | – | 85 | inactive | inactive | 66 | inactive | – | – |
| CCOC(=O)C1CCN(S(=O)(=O)c2cc(C(=O)Nc3sc4c(c3C#N)CCCC4)c(Cl)cc2Cl)CC1 | – | – | 95 | – | 100 | inactive | inactive | 100 | inactive | – | – |
| COc1ccc(CN2CCc3c(sc(NC(=O)c4cc(S(=O)(=O)N5CCOCC5)c(Cl)cc4Cl)c3C#N)C2)cc1 | > 128 | – | – | 0.6 | – | inactive | inactive | – | inactive | 95 | 82 |
| N#Cc1c(NC(=O)c2cc(S(=O)(=O)N3CCSCC3)c(Cl)cc2Cl)sc2c1CCCC2 | > 128 | – | 91 | – | 95 | inactive | inactive | 42 | inactive | – | – |
| N#Cc1c(NC(=O)c2cc(S(=O)(=O)N3CCNC(=O)C3)c(Cl)cc2Cl)sc2c1CCCC2 | – | – | 91 | – | 95 | inactive | inactive | 89 | inactive | – | – |
| COc1ccc(CN2CCc3c(sc(NC(=O)c4cc(S(=O)(=O)N5CCOCC5)c(Cl)cc4Cl)c3C#N)C2)cc1OC | > 128 | – | – | 10.4 | – | inactive | inactive | – | inactive | 66.5 | 37 |
| N#Cc1c(NC(=O)c2cc(S(=O)(=O)N3CCOCC3)c(Cl)cc2Cl)sc2c1CCN(Cc1ccc([N+](=O)[O-])cc1)C2 | 128 (≈ 201 µM) | – | – | 1.09 | – | inactive | inactive | – | inactive | 94 | 101 |
| N#Cc1c(NC(=O)c2cc(S(=O)(=O)N3CCOCC3)c(Cl)cc2Cl)sc2c1CCN(c1ccc([N+](=O)[O-])cc1)C2 | > 128 | – | 74 | – | 83 | inactive | inactive | 80 | inactive | – | – |
| N#Cc1ccc(N2CCc3c(sc(NC(=O)c4cc(S(=O)(=O)N5CCOCC5)c(Cl)cc4Cl)c3C#N)C2)cc1 | > 128 | – | 95 | – | 85 | inactive | inactive | 63 | inactive | – | – |
| N#Cc1c(NC(=O)c2cc(S(=O)(=O)N3CCOCC3)c(Cl)cc2Cl)sc2c1CCN(Cc1ccc(F)cc1)C2 | > 128 | – | – | 0.98 | – | inactive | inactive | – | inactive | 79 | 100 |
| N#Cc1c(NC(=O)c2cc(S(=O)(=O)N3CCOCC3)c(Cl)cc2Cl)sc2c1CCN(Cc1ccc(C(=O)O)cc1)C2 | > 128 | – | – | 0.86 | – | inactive | inactive | – | inactive | 110 | 118 |
| N#Cc1c(NC(=O)c2cc(S(=O)(=O)N3CCOCC3)c(Cl)cc2Cl)sc2c1CCN(Cc1ccccc1)C2 | > 128 | – | – | 0.64 | – | inactive | inactive | – | inactive | 80 | 109 |
| N#Cc1c(NC(=O)c2cc(S(=O)(=O)N3CCOCC3)c(Cl)cc2Cl)sc2c1CCN(Cc1ccc(-c3nnn[nH]3)cc1)C2 | > 128 | – | – | 0.3 | – | inactive | inactive | – | inactive | 120 | 55 |
| N#Cc1c(NC(=O)c2cc(S(=O)(=O)N3CCOCC3)c(Cl)cc2Cl)sc2c1CC[C@@H](c1ccc(O)cc1)C2 | – | 0.022 | – | – | – | – | – | – | – | – | – |
| N#Cc1c(NC(=O)c2cc(S(=O)(=O)N3CCOCC3)c(Cl)cc2Cl)sc2c1CCN(Cc1cccc(O)c1)C2 | 16 (≈ 26.3 µM) | – | – | 0.42 | – | inactive | inactive | – | inactive | 91 | 81 |
| CC1CCN(S(=O)(=O)c2cc(C(=O)Nc3sc4c(c3C#N)CCCC4)c(Cl)cc2Cl)CC1 | – | – | 87 | – | 80 | inactive | inactive | 90 | inactive | – | – |
